Experiment [1] deals with Plasmodium falciparum. Put plainly: Antimalarial activity against Plasmodium falciparum Itg2 in human erythrocytes by [3H]hypoxanthine uptake. The experiment is classed as functional, organism-based.
Experiment [2] deals with T1, Cysteine protease falcipain-3 (Plasmodium falciparum, UniProt Q9NBA7).
T1 sequence (Q9NBA7 whole entry): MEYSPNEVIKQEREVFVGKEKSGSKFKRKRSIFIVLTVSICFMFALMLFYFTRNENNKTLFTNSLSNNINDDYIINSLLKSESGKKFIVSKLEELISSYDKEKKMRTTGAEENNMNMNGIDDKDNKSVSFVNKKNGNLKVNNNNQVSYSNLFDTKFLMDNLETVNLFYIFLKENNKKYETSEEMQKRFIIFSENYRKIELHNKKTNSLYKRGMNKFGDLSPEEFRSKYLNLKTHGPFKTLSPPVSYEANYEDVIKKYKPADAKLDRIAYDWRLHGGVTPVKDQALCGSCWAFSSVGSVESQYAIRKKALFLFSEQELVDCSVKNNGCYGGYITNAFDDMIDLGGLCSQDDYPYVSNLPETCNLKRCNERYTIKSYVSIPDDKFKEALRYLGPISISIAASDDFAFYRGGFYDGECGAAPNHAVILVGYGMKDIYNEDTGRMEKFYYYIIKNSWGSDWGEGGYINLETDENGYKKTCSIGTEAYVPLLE
In words: Inhibition of Plasmodium falciparum recombinant falcipain-3.

Experiment [3] deals with Plasmodium falciparum. Put plainly: Antimalarial activity against chloroquine-sensitive Plasmodium falciparum 3D7 in human erythrocytes by [3H]hypoxanthine uptake. The experiment is classed as functional, organism-based. Put shortly: (§1)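 P. falciparum kept in continuous culture in human erythrocytes; compounds tested in triplicate on parasite-infected red cells. Growth read as parasite [3H]-hypoxanthine incorporation, and IC50 derived from it. TM6 is a chloroquine-resistant strain and 3D7 a chloroquine-sensitive strain.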

For another experiment, the target named is T2, Falcipain 2 (Plasmodium falciparum, UniProt Q9N6S8).
T2 sequence (Q9N6S8 whole entry): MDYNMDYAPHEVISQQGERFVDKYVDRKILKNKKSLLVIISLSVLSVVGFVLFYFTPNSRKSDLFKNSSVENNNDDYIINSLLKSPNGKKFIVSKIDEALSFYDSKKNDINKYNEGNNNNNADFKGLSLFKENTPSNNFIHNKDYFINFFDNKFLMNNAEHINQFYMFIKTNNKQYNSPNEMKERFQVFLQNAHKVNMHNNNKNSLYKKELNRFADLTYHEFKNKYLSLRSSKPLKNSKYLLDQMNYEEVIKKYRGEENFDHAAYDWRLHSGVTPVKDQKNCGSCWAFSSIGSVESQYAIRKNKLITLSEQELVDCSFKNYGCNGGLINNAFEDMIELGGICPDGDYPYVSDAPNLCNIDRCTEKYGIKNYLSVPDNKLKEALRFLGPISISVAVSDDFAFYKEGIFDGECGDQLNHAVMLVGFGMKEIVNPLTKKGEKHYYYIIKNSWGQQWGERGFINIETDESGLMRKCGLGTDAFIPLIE
Put plainly: Inhibition of Plasmodium falciparum recombinant falcipain-2.

The subject of experiment [4] is Plasmodium falciparum. In words: Antimalarial activity against chloroquine-resistant Plasmodium falciparum TM6 in human erythrocytes by [3H]hypoxanthine uptake. The experiment is classed as functional, organism-based. Put shortly:
as §1

Our source for the IC50 values is ChEMBL document CHEMBL1158154, “Design and synthesis of novel 2-pyridone peptidomimetic falcipain 2/3 inhibitors” (Bioorg Med Chem Lett, 2008).

Usually IC50 stands for the concentration that gives 50% inhibition. Consider `CC(C)C[C@H](NC(=O)N1CCOCC1)C(=O)N[C@H](/C=C/S(=O)(=O)c1ccccc1)CCc1ccccc1`, for which the 50% inhibitory concentration (IC50) in the experiment with Plasmodium falciparum [1] came out at 0.003 µM; in experiment [2], 0.021 µM.

In the case of `COC(=O)/C=C/[C@H](CCc1ccccc1)n1cccc(NC(=O)OCc2ccccc2)c1=O`, the IC50 in the experiment with Plasmodium falciparum [3] was 27.9 µM; at Falcipain 2, 19 µM; with Plasmodium falciparum [4] it was 35.3 µM; in experiment [2], over 25 µM.

Regarding `O=C(Nc1cccn([C@H](/C=C/S(=O)(=O)c2ccccc2)CCc2ccccc2)c1=O)OCc1ccccc1`, the IC50 in the experiment with Plasmodium falciparum [3] was 5.7 µM; with Plasmodium falciparum [4], 9 µM.

As to `O=C(Nc1cccn([C@H](/C=C/S(=O)(=O)c2ccccc2)Cc2ccccc2)c1=O)OCc1ccccc1`, the IC50 was 35.7 µM with Plasmodium falciparum [3] and 36 µM in the experiment with Plasmodium falciparum [4].

On to `O=C[C@H](CCc1ccccc1)n1cccc(NC(=O)OCc2ccccc2)c1=O`, for which the concentration for half-maximal inhibition (IC50) with Plasmodium falciparum [3] was 31 µM; at Falcipain 2, 10.9 µM; with Plasmodium falciparum [4], 22.7 µM; in experiment [2] it was over 25 µM.

Regarding `O=C[C@H](Cc1ccccc1)n1cccc(NC(=O)OCc2ccccc2)c1=O`, the results for the IC50 in the experiment with Plasmodium falciparum [3] and with Plasmodium falciparum [4] were 37.3 µM and 36 µM, respectively.
